Reference: ChEMBL document CHEMBL5034020, “Self-Masked Aldehyde Inhibitors: A Novel Strategy for Inhibiting Cysteine Proteases” (J Med Chem, 2021)
The source made the active and inactive calls. The rule behind the calls is not given here. Residues, ends and D or L forms follow the SMILES beside them. *: point of attachment. Cbz = O=C(OCc1ccccc1)*

Tests used:
Cruzipain = Cruzipain (Trypanosoma cruzi, UniProt P25779); test: Time dependent inhibition of Trypanosoma cruzi cruzain using Cbz-Phe-Arg-AMC as substrate assessed as inhibition constant for EI complex measured for 0.5 to 1 hr by fluorescence based analysis
Chain of Cruzipain (P25779 whole entry): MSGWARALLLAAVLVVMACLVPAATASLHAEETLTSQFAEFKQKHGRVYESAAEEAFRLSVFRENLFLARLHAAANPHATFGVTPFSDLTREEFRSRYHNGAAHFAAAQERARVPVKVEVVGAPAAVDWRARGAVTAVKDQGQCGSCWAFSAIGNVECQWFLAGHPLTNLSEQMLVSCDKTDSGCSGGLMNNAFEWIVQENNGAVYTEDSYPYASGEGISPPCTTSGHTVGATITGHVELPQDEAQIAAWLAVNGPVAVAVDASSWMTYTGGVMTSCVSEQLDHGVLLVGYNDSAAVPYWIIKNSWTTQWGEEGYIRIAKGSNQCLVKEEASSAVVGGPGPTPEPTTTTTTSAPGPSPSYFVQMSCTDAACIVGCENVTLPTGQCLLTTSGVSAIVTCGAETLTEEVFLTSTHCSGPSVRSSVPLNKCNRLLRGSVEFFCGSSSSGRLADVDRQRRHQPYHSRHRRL

[1] = test system: Trypanosoma brucei brucei; test: Antitrypanosomal activity against bloodstream form of Trypanosoma brucei brucei measured after 3 to 4 days by Z2 coulter counter based analysis; assay type: functional, organism-based
Outline: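 Bloodstream-form T. b. brucei SM427 grown at 37 °C in HM1–9 with 10% FBS and penicillin–streptomycin, seeded at ~1×10⁶ cells. Inhibitor at 0.5–20 μM final (DMSO <1%). Cultures diluted daily to stay in log phase, with inhibitor re-added each time. Cells counted with a Coulter counter.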

C2C12 = test: Cytotoxicity against mouse C2C12 cells assessed as reduction in cell viability at up to 40 uM; assay type: cell-based
[2] = Stability of the compound in buffer at pH 7.5 assessed as conversion to N-((2S)-1-((3S)-2-hydroxychroman-3-ylamino)-1-oxo-3-phenylpropan-2-yl)-4-methylpiperazine-1-carboxamide by measuring half life by LC-MS analysis; assay type: physicochemical
[3] = target: Cruzipain (Trypanosoma cruzi) (UniProt P25779); test: Reversible inhibition of Trypanosoma cruzi cruzain using Cbz-Phe-Arg-AMC as substrate assessed as enzyme recovery at 10 fold >apparent Ki preincubated for 2 hrs followed by 100-fold dilution in presence of substrate by rapid dilution assay relative to control; set-up: scale not given: the % may be the effect or the level left
Chain of Cruzipain (Trypanosoma cruzi) (P25779 123-467 limits assumed): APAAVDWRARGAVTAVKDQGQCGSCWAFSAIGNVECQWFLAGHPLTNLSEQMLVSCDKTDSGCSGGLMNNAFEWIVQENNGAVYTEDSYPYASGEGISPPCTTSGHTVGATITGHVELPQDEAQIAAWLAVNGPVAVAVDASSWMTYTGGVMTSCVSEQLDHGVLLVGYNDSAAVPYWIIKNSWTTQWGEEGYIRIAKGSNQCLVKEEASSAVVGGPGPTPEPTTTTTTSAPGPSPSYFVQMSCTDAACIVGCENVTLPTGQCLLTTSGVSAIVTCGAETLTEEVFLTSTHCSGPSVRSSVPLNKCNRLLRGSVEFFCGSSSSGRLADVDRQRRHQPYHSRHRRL

[4] = target: Cruzipain (Trypanosoma cruzi) (UniProt P25779); test: Reversible inhibition of Trypanosoma cruzi cruzain using Cbz-Phe-Arg-AMC as substrate at 0.1 times apparent Ki preincubated for 2 hrs followed by 100-fold dilution in presence of substrate by rapid dilution assay relative to control
[5] = target: Cruzipain (Trypanosoma cruzi) (UniProt P25779); test: Binding affinity to Trypanosoma cruzi cruzain assessed as formation of enzyme-inhibitor adducts by measuring mass changes by mass spectrometric analysis
Trypanosoma cruzi = test: Antitrypanosomal activity against Trypanosoma cruzi infected in mouse C2C12 cells incubated for 2 days by DAPI staining based microscopic analysis; assay type: functional, organism-based; conditions: C2C12, 48 h
Outline: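 Inhibitor added as 3-fold serial dilutions, top 40 μM (typically 0.02–40 μM), 2 days at 37 °C. Fixed with 2% PFA in PBS, stained with 5 μg/mL DAPI for >30 min in the dark, then imaged to count parasites and host cells.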

[6] = target: Cruzipain (Trypanosoma cruzi) (UniProt P25779); test: Reversible inhibition of Trypanosoma cruzi cruzain using Cbz-Phe-Arg-AMC as substrate assessed as enzyme recovery preincubated for 2 hrs followed by 100-fold dilution in presence of substrate by rapid dilution assay
[7] = Chemical stability of the compound in NMR buffer in absence of DTT assessed as phenylhydrazone formation at 0.2 mM incubated for 2 hrs in presence of 1 M phenyl hydrazine by UV absorbance based analysis; assay type: physicochemical; conditions: 200 µM
Outline: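 0.2 mM compound treated with 1 mM phenylhydrazine final (added from a 1 M stock) in NMR buffer lacking DTT, with a DMSO control. Phenylhydrazone formation followed continuously by UV absorbance at 282 nm for 2 h.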

[8] = target: Cruzipain (Trypanosoma cruzi) (UniProt P25779); test: Time dependent inhibition of Trypanosoma cruzi cruzain using Cbz-Phe-Arg-AMC as substrate measured after >= 20 mins; conditions: time min >=20, TDE = time-dependent effect
Outline: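 Started by adding cruzain to 0.2 nM. Fluorescence (ex 360 / em 460 nm) followed for 20–60 min.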

Cytochrome P450 3A4 = Cytochrome P450 3A4 (Homo sapiens, UniProt P08684); test: Metabolic stability of the compound assessed as CYP3A4 (unknown origin)-mediated conversion to N-((2S)-1-((3S)-2-hydroxychroman-3-ylamino)-1-oxo-3-phenylpropan-2-yl)-4-methylpiperazine-1-carboxamide measured up to 4 hrs in presence of NADPH-regenerating system; assay type: ADME
Chain of Cytochrome P450 3A4 (P08684 whole entry): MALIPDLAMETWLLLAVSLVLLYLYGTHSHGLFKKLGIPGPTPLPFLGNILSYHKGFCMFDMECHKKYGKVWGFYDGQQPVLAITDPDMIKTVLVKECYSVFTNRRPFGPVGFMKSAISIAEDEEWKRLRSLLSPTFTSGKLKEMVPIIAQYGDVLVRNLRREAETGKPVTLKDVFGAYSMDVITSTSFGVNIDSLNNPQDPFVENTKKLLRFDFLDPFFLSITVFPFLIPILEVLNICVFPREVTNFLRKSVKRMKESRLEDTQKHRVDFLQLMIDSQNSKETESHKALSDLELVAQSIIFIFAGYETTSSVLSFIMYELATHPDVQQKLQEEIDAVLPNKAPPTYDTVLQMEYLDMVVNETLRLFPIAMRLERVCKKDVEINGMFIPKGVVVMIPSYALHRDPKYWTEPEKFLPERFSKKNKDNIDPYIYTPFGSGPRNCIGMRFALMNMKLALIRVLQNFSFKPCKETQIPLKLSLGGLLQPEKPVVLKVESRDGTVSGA

Cytochrome P450 2C9 = Cytochrome P450 2C9 (Homo sapiens, UniProt P11712); test: Metabolic stability of the compound assessed as CYP2C9 (unknown origin)-mediated conversion to N-((2S)-1-((3S)-2-hydroxychroman-3-ylamino)-1-oxo-3-phenylpropan-2-yl)-4-methylpiperazine-1-carboxamide measured up to 4 hrs in presence of NADPH-regenerating system; assay type: ADME
Chain of Cytochrome P450 2C9 (P11712 whole entry): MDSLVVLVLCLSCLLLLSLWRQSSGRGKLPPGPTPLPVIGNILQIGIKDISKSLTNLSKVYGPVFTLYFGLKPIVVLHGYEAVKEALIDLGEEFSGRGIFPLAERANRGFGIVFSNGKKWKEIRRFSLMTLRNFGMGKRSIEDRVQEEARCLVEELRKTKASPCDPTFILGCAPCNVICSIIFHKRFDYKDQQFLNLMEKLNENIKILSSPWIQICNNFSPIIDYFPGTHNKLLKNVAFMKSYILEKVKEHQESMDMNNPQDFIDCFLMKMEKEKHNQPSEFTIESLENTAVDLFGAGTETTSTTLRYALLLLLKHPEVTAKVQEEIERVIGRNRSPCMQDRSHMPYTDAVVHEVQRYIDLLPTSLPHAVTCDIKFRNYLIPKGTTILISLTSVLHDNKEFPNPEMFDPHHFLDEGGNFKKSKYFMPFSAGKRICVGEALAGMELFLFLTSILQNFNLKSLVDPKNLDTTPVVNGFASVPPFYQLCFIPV

Cytochrome P450 2D6 = Cytochrome P450 2D6 (Homo sapiens, UniProt P10635); test: Metabolic stability of the compound assessed as CYP2D6 (unknown origin)-mediated conversion to N-((2S)-1-((3S)-2-hydroxychroman-3-ylamino)-1-oxo-3-phenylpropan-2-yl)-4-methylpiperazine-1-carboxamide measured up to 4 hrs in presence of NADPH-regenerating system; assay type: ADME
Chain of Cytochrome P450 2D6 (P10635 whole entry): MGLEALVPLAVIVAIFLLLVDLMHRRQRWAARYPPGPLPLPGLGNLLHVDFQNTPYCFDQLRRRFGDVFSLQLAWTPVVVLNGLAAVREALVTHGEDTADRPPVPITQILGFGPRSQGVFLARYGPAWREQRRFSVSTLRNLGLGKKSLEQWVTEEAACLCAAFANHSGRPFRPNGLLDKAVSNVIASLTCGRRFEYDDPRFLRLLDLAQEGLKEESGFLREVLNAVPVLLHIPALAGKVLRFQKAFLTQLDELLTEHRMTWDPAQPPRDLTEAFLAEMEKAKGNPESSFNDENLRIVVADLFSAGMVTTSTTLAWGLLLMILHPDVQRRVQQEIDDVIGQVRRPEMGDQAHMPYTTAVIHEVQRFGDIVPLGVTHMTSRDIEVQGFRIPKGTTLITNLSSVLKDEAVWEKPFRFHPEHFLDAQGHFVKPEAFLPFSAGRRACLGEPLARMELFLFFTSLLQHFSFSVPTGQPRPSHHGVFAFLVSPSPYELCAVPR

Procathepsin L = Procathepsin L (Homo sapiens, UniProt P07711); test: Inhibition of human Cathepsin L
Chain of Procathepsin L (P07711 whole entry): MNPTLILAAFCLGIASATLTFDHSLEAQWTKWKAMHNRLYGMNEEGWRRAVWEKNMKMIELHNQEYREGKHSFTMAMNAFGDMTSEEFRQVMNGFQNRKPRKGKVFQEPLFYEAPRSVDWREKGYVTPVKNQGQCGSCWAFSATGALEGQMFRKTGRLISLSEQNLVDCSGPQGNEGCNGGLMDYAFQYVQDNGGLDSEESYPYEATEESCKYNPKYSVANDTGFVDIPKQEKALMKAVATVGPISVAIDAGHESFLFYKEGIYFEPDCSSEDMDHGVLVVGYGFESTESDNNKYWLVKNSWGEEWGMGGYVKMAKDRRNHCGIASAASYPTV

[9] = Inhibition of SARS-CoV-2 3CLpro using ACC-SAVLQSGFRK(DNP)-NH2 as substrate assessed as inhibition constant measured for 0.5 to 1 hr by fluorescence based analysis; set-up: species or system Severe acute respiratory syndrome coronavirus 2
SARS-CoV-2 = test: Antiviral activity against SARS-CoV-2 infected in human A549 cells transfected with ACE2 assessed as virus-induced cytopathic effect incubated for 4 days by microscopic analysis; assay type: functional, organism-based; conditions: Severe acute respiratory syndrome coronavirus 2, A549, 96 h
[10] = target: Cruzipain (Trypanosoma cruzi) (UniProt P25779); test: Time dependent inhibition of Trypanosoma cruzi cruzain using Cbz-Phe-Arg-AMC as substrate assessed as association rate constant for EI complex measured over 30 mins
[11] = Selectivity index, ratio of EC50 for antitrypanosomal activity against bloodstream form of Trypanosoma brucei brucei measured after 3 to 4 days by Z2 coulter counter based analysis to Ki for time dependent inhibition of Trypanosoma cruzi cruzain using Cbz-Phe-Arg-AMC as substrate assessed as inhibition constant for EI complex measured for 0.5 to 1 hr by fluorescence based analysis; assay type: toxicity
Liver carboxylesterase = target: T1, Liver carboxylesterase (Sus scrofa, UniProt Q29550); test: Stability of the compound in buffer at pH 7.5 assessed as porcine esterase-mediated compound degradation measured over 3 hrs by LC-MS analysis; assay type: ADME; conditions: pig, read-out: Drug degradation
T1 sequence (Q29550 whole entry): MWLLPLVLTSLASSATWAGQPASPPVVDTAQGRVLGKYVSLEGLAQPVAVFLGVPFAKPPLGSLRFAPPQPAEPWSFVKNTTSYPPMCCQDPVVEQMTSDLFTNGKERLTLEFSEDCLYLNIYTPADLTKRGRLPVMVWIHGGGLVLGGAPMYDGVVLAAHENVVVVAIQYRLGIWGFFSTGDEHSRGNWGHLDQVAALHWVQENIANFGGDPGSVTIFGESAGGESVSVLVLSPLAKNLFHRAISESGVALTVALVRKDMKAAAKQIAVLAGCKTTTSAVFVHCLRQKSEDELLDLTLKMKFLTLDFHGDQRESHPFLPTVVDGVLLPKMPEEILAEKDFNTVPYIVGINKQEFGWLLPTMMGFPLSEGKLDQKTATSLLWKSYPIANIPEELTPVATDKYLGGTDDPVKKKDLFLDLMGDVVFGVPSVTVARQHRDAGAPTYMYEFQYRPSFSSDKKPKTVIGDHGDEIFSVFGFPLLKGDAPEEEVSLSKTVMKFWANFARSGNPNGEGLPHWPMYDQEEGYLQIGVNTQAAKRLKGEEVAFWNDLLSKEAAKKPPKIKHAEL
Outline: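 Prodrugs at 2 mM in cruzain assay buffer (pH 7.5, 10% DMSO) with porcine liver esterase at 40 U/mL, shaken at 37 °C. Controls without esterase and buffer only. Aliquots taken at 0–300 min and quenched with MeCN, then the supernatant analysed by HPLC–MS with detection at 270 nm.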

[12] = target: Cruzipain (Trypanosoma cruzi) (UniProt P25779); test: Binding affinity to Trypanosoma cruzi cruzain assessed as covalent bond formation between compound and Cys25 residue by 2D HSQC NMR spectroscopy analysis
Outline: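 ¹³C-labelled lactol diluted from a 10 mM DMSO-d6 stock into NMR buffer. Control at 0.6 mM; sample at 0.4 mM with 0.44 mM freshly SEC-purified cruzain. ¹H-¹³C HSQC recorded at 800 MHz and 25 °C, with a spectrum acquired after 1 h with enzyme.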

| Structure (SMILES) | Ki (Cruzipain) [µM] | EC50 [1] [µM] | Activity (C2C12) | Activity [3] [%] | inhibition [4] [%] | EC50 (Trypanosoma cruzi) [µM] | further results |
| --- | --- | --- | --- | --- | --- | --- | --- |
| CCC(=O)OC1Oc2ccccc2C[C@@H]1NC(=O)[C@H](Cc1ccccc1)NC(=O)N1CCN(C)CC1 (stereo partly specified) | > 5 | 3.1 | Non-Toxic | – | – | – | t1/2 [2]: 24 min |
| O=C(N[C@@H](Cc1ccccc1)C(=O)N[C@H]1Cc2cc(Cl)ccc2OC1O)OCc1ccccc1 (stereo partly specified) | 0.074 | 5.8 | Non-Toxic | 91 | 9 | – | – |
| O=C(N[C@@H](Cc1ccccc1)C(=O)N[C@H]1Cc2ccccc2OC1O)OCc1ccccc1 (stereo partly specified) | 0.049 | 6.8 | Non-Toxic | 91 | 9 | 2.9 | Activity [5]: Active |
| O=C(N[C@@H](Cc1ccccc1)C(=O)N[C@H]1Cc2cc(F)ccc2OC1O)OCc1ccccc1 (stereo partly specified) | 0.048 | 2.7 | Non-Toxic | 91 | 9 | 3.5 | Activity [5]: Active |
| CN1CCN(C(=O)N[C@@H](Cc2ccccc2)C(=O)N[C@H](/C=C/S(=O)(=O)c2ccccc2)CCc2ccccc2)CC1 [K-777] | – | – | Toxic | – | – | 0.04 | – |
| O=C(CN[C@@H](Cc1ccccc1)C(=O)N[C@H](CO)Cc1ccccc1O)OCc1ccccc1 | > 10 | – | – | – | – | – | – |
| CN1CCN(C(=O)N[C@@H](Cc2ccccc2)C(=O)N[C@H](C=O)CCc2ccccc2)CC1 | – | – | – | – | – | – | Activity [6]: inactive; Stability [7]: Unstable; inhibition [8]: Tde |
| COC(=O)c1ccc2c(c1)C[C@H](NC(=O)[C@H](Cc1ccccc1)NC(=O)OCc1ccccc1)C(O)O2 (stereo partly specified) | 0.018 | 4 | Non-Toxic | 91 | 9 | 3.5 | – |
| CC(C)C(=O)OC1Oc2ccccc2C[C@@H]1NC(=O)[C@H](Cc1ccccc1)NC(=O)N1CCN(C)CC1 (stereo partly specified) | > 5 | 4 | Non-Toxic | – | – | 10 | t1/2 [2]: 16 min |
| CC(C)OC1Oc2ccccc2C[C@@H]1NC(=O)[C@H](Cc1ccccc1)NC(=O)N1CCN(C)CC1 (stereo partly specified) | > 5 | 14 | Non-Toxic | – | – | – | Stability (Cytochrome P450 3A4): Stable; Stability (Cytochrome P450 2C9): Stable; Stability (Cytochrome P450 2D6): Stable |
| CCOC1Oc2ccccc2C[C@@H]1NC(=O)[C@H](Cc1ccccc1)NC(=O)N1CCN(C)CC1 (stereo partly specified) | > 5 | 12 | Non-Toxic | – | – | – | Stability (Cytochrome P450 3A4): Stable; Stability (Cytochrome P450 2C9): Stable; Stability (Cytochrome P450 2D6): Stable |
| O=C(Cn1ccnc1[N+](=O)[O-])NCc1ccccc1 [BENZNIDAZOLE] | – | – | – | – | – | 4 | – |
| Cc1ccc2c(c1)C[C@H](NC(=O)[C@H](Cc1ccccc1)NC(=O)OCc1ccccc1)C(O)O2 (stereo partly specified) | – | 0.5 | Non-Toxic | 91 | 9 | 5.7 | Activity [5]: Active |
| CC(C)[C@H](NC(=O)OCc1ccccc1)C(=O)N[C@@H](CC1CCCCC1)C(=O)N[C@H](C=O)Cc1ccc[nH]c1=O | – | – | – | – | – | – | Ki (Procathepsin L): 0.053 µM; Ki [9]: 0.009 µM; EC50 (SARS-CoV-2): 5 µM |
| O=C[C@H](Cc1ccccc1)NC(=O)[C@H](Cc1ccccc1)NC(=O)OCc1ccccc1 (Cbz-Phe-Phe-aldehyde) | 0.00044 | 3.3 | Toxic | – | – | 0.5 | Activity [6]: inactive; Ka [10]: 7.6 10^-4/s; Ratio [11]: 7500 |
| CN1CCN(C(=O)N[C@@H](Cc2ccccc2)C(=O)N[C@@H]2Cc3ccccc3C[C@H]2O)CC1 (mixture of isomers) | > 100 | – | – | – | – | – | – |
| CC(=O)OC1Oc2ccccc2C[C@@H]1NC(=O)[C@H](Cc1ccccc1)NC(=O)N1CCN(C)CC1 (stereo partly specified) | 1 | 3.7 | Non-Toxic | – | – | 13 | metabolised at 3 h (Liver carboxylesterase): 10%; t1/2 [2]: 48 min |
| CN1CCN(C(=O)N[C@@H](Cc2ccccc2)C(=O)N[C@H]2Cc3ccccc3OC2O)CC1 (stereo partly specified) | 0.047 | 0.6 | Non-Toxic | – | – | > 20 | Activity [12]: Active; Activity [6]: inactive; Stability [7]: Stable; inhibition [8]: Tde; Activity [5]: Active |
| COc1ccc2c(c1)C[C@H](NC(=O)[C@H](Cc1ccccc1)NC(=O)OCc1ccccc1)C(O)O2 (stereo partly specified) | 0.35 | 2.6 | Non-Toxic | 91 | 9 | – | – |
| COc1ccccc1C[C@@H](C=O)NC(=O)[C@H](Cc1ccccc1)NCC(=O)OCc1ccccc1 | 0.022 | – | – | – | – | – | – |
